The text below walks through data of ChEMBL document CHEMBL2321752, “A potent and highly efficacious Bcl-2/Bcl-xL inhibitor” (J Med Chem, 2013).

The nature of assay [1]: Cytotoxicity against human NCI-H146 cells assessed as growth inhibition after 4 days by WST assay. The following applies: NCI-H146, 96 h. In kind it is functional, cell-based.
The next assay concerns the target Bcl-2-like protein 1 (Homo sapiens, UniProt Q07817). The assay is described as follows: Binding affinity to BCL-XL (unknown origin) after 2 hrs by fluorescence polarization assay. A digest of the protocol:
(§1)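 Competitive FP binding assay. Preformed protein/fluorescent probe complexes were used at 1.5/1 nM for Bcl-2, 10/2 nM for Bcl-xL and 20/2 nM for Mcl-1. These were mixed with serially diluted inhibitor and shaken gently for 2 h at room temperature before millipolarization was read. IC50 came from nonlinear regression, and Ki was calculated from IC50.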
A general note: Polarisation of emitted light reports the rotation of a fluorescent probe.

Assay [2] deals with Apoptosis regulator Bcl-2 (Homo sapiens, UniProt P10415). Put plainly: Binding affinity to BCL2 (unknown origin) after 2 hrs by fluorescence polarization assay. A digest of the protocol:
as §1

pIC50: −log10 of the molar value.

The pIC50 is −log10 of the IC50, conventionally taken in molar units.

Sequence of Apoptosis regulator Bcl-2 (P10415 whole entry): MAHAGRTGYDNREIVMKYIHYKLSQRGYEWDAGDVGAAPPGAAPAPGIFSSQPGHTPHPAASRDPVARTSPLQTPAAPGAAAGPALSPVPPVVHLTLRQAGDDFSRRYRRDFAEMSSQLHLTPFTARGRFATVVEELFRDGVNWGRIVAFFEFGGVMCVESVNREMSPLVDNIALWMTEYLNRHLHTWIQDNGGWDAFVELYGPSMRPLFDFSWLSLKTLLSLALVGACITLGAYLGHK
Sequence of Bcl-2-like protein 1 (Q07817 whole entry): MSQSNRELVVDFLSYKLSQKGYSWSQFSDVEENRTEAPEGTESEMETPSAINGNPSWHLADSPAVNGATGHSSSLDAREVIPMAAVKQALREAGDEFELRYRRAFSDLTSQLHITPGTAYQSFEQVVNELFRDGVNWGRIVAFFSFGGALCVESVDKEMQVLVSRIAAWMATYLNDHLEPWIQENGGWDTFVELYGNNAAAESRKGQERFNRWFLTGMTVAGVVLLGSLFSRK

Take `CN(C)CC[C@H](CSc1ccccc1)Nc1ccc(S(=O)(=O)Nc2ccc(N3CCN(c4cccc(-c5c(C(=O)O)c(Cl)n(C)c5-c5ccc(Cl)cc5)c4)CC3)cc2)cc1[N+](=O)[O-]`: the pIC50 in assay [1] was 7.00; on Bcl-2-like protein 1, 8.33; in assay [2], 8.82.
The corresponding values for `CN(C)CC[C@H](CSc1ccccc1)Nc1ccc(S(=O)(=O)Nc2ccc(N3CCN(c4cccc(-c5c(-c6ccc(Cl)cc6)nn(C)c5C(=O)O)c4)CC3)cc2)cc1[N+](=O)[O-]` are 6.27, 8.23 and 8.43.
Turning to `Cc1c(C(=O)NS(C)(=O)=O)c(-c2cccc(N3CCN(c4ccc(NS(=O)(=O)c5ccc(N[C@H](CCN(C)C)CSc6ccccc6)c([N+](=O)[O-])c5)cc4)CC3)c2)c(-c2ccc(Cl)cc2)n1C`, the results for the pIC50 in assay [1] and in assay [2] were 7.42 and 9.05, respectively.
In the case of `Cc1c(C(N)=O)c(-c2cccc(N3CCN(c4ccc(NS(=O)(=O)c5ccc(N[C@H](CCN(C)C)CSc6ccccc6)c([N+](=O)[O-])c5)cc4)CC3)c2)c(-c2ccc(Cl)cc2)n1C`, the pIC50 in assay [1] is 6.61; on Bcl-2-like protein 1, 7.85; in assay [2] it was 7.72.
Regarding `CN(C)CC[C@H](CSc1ccccc1)Nc1ccc(S(=O)(=O)Nc2ccc(N3CCN(c4cccc(-c5cnoc5-c5ccc(Cl)cc5)c4)CC3)cc2)cc1[N+](=O)[O-]`, the pIC50 in assay [1] is below 5.00; at Bcl-2-like protein 1, 7.66; in assay [2] it was 6.46.
Regarding `CN(C)CC[C@H](CSc1ccccc1)Nc1ccc(S(=O)(=O)Nc2ccc(N3CCN(c4cccc(-c5c(C(=O)NS(C)(=O)=O)cnn5-c5ccc(Cl)cc5)c4)CC3)cc2)cc1[N+](=O)[O-]`, the pIC50 in assay [1] was below 6.00; at Bcl-2-like protein 1, 8.30; in assay [2], 8.27.
Regarding `Cc1c(C(=O)N2CC(C)(O)C2)c(-c2cccc(N3CCN(c4ccc(NS(=O)(=O)c5ccc(N[C@H](CCN(C)C)CSc6ccccc6)c([N+](=O)[O-])c5)cc4)CC3)c2)c(-c2ccc(Cl)cc2)n1C`, the pIC50 in assay [1] is 7.18; at Bcl-2-like protein 1, 8.03; in assay [2], 8.25.
For the compound `CN(C)CC[C@H](CSc1ccccc1)Nc1ccc(S(=O)(=O)Nc2ccc(N3CCN(c4cccc(-c5cncn5-c5ccc(Cl)cc5)c4)CC3)cc2)cc1[N+](=O)[O-]`, the pIC50 in assay [1] is below 5.00; at Bcl-2-like protein 1, 7.74; in assay [2], 7.34.
`CCCCn1c(C)c(C(=O)O)c(-c2cccc(N3CCN(c4ccc(NS(=O)(=O)c5ccc(N[C@H](CCN(C)C)CSc6ccccc6)c([N+](=O)[O-])c5)cc4)CC3)c2)c1-c1ccc(Cl)cc1`: the results for the pIC50 (in assay [1]; on Bcl-2-like protein 1; in assay [2]) were 7.17, 7.80 and 7.64, respectively.
On to `CCn1c(C)c(C(=O)O)c(-c2cccc(N3CCN(c4ccc(NS(=O)(=O)c5ccc(N[C@H](CCN(C)C)CSc6ccccc6)c([N+](=O)[O-])c5)cc4)CC3)c2)c1-c1ccc(Cl)cc1`, for which the pIC50 in assay [2] is 8.70.
On to `Cc1c(Cl)c(-c2cccc(N3CCN(c4ccc(NS(=O)(=O)c5ccc(N[C@H](CCN(C)C)CSc6ccccc6)c([N+](=O)[O-])c5)cc4)CC3)c2)c(-c2ccc(Cl)cc2)n1C`, for which the pIC50 was below 6.00 in assay [1], 7.92 on Bcl-2-like protein 1 and 6.59 in assay [2].
The corresponding values for `Cc1oc(-c2ccc(Cl)cc2)c(-c2cccc(N3CCN(c4ccc(NS(=O)(=O)c5ccc(N[C@H](CCN(C)C)CSc6ccccc6)c([N+](=O)[O-])c5)cc4)CC3)c2)c1C(=O)O` are 6.70, 8.33 and 8.42.
`Cc1c(C(F)(F)F)c(-c2cccc(N3CCN(c4ccc(NS(=O)(=O)c5ccc(N[C@H](CCN(C)C)CSc6ccccc6)c([N+](=O)[O-])c5)cc4)CC3)c2)c(-c2ccc(Cl)cc2)n1C`: the values for the pIC50 (in assay [1]; at Bcl-2-like protein 1; in assay [2]) were below 6.00, 7.89 and 6.57, respectively.
Take `Cc1c(C(=O)O)c(-c2cccc(N3CCN(c4ccc(NS(=O)(=O)c5ccc(N[C@H](CCN(C)C)CSc6ccccc6)c([N+](=O)[O-])c5)cc4)CC3)c2)c(-c2ccc(Cl)cc2)n1C`: the pIC50 in assay [2] is 8.89.
Regarding `CN(C)CC[C@H](CSc1ccccc1)Nc1ccc(S(=O)(=O)Nc2ccc(N3CCN(c4cccc(-c5cnn(C)c5-c5ccc(Cl)cc5)c4)CC3)cc2)cc1[N+](=O)[O-]`, the results for the pIC50 (in assay [1]; at Bcl-2-like protein 1; in assay [2]) were below 5.00, 7.82 and 6.68, respectively.
Take `Cc1c(C#N)c(-c2cccc(N3CCN(c4ccc(NS(=O)(=O)c5ccc(N[C@H](CCN(C)C)CSc6ccccc6)c([N+](=O)[O-])c5)cc4)CC3)c2)c(-c2ccc(Cl)cc2)n1C`: the pIC50 in assay [1] is 6.31; at Bcl-2-like protein 1, 8.35; in assay [2] it was 7.77.
For the compound `CCCn1c(C)c(C(=O)O)c(-c2cccc(N3CCN(c4ccc(NS(=O)(=O)c5ccc(N[C@H](CCN(C)C)CSc6ccccc6)c([N+](=O)[O-])c5)cc4)CC3)c2)c1-c1ccc(Cl)cc1`, the pIC50 in assay [1] was 7.38; at Bcl-2-like protein 1 it was 8.09; in assay [2] it was 8.00.
Consider `Cc1cc(-c2cccc(N3CCN(c4ccc(NS(=O)(=O)c5ccc(N[C@H](CCN(C)C)CSc6ccccc6)c([N+](=O)[O-])c5)cc4)CC3)c2)c(-c2ccc(Cl)cc2)n1C`, for which the pIC50 in assay [1] is below 5.00.
Regarding `CN(C)CC[C@H](CSc1ccccc1)Nc1ccc(S(=O)(=O)Nc2ccc(N3CCN(c4cccc(-c5cn(C)nc5-c5ccc(Cl)cc5)c4)CC3)cc2)cc1[N+](=O)[O-]`, the results for the pIC50 (in assay [1]; at Bcl-2-like protein 1; in assay [2]) were below 5.00, 7.59 and 6.85, respectively.
The corresponding values for `CN(C)CC[C@H](CSc1ccccc1)Nc1ccc(S(=O)(=O)Nc2ccc(N3CCN(c4cccc(-c5c(C(=O)O)nn(C)c5-c5ccc(Cl)cc5)c4)CC3)cc2)cc1[N+](=O)[O-]` are below 6.00, 8.21 and 8.15.
For the compound `CN(C)CC[C@H](CSc1ccccc1)Nc1ccc(S(=O)(=O)Nc2ccc(N3CCN(c4cccc(-c5c(C(=O)NS(C)(=O)=O)ncn5-c5ccc(Cl)cc5)c4)CC3)cc2)cc1[N+](=O)[O-]`, the pIC50 in assay [1] was below 6.00; at Bcl-2-like protein 1, 8.08; in assay [2], 8.42.
In the case of `CN(C)CC[C@H](CSc1ccccc1)Nc1ccc(S(=O)(=O)Nc2ccc(N3CCN(c4cccc(-c5ccnn5-c5ccc(Cl)cc5)c4)CC3)cc2)cc1[N+](=O)[O-]`, the pIC50 in assay [1] is below 5.00; at Bcl-2-like protein 1, 7.49; in assay [2], 6.96.
For the compound `CN(C)CC[C@H](CSc1ccccc1)Nc1ccc(S(=O)(=O)Nc2ccc(N3CCN(c4cccc(-c5c(C(=O)O)c(C(F)(F)F)n(C)c5-c5ccc(Cl)cc5)c4)CC3)cc2)cc1[N+](=O)[O-]`, the pIC50 was 6.30 in assay [1], 8.22 at Bcl-2-like protein 1 and 8.96 in assay [2].
Take `Cc1c(C(=O)N[C@H]2C[C@@](C)(O)C2)c(-c2cccc(N3CCN(c4ccc(NS(=O)(=O)c5ccc(N[C@H](CCN(C)C)CSc6ccccc6)c([N+](=O)[O-])c5)cc4)CC3)c2)c(-c2ccc(Cl)cc2)n1C`: the pIC50 in assay [1] is 7.92; on Bcl-2-like protein 1, 7.82; in assay [2] it was 8.12.
